Results as given in ChEMBL document CHEMBL1811911, “Synthesis and antidepressant-like activity evaluation of sulphonamides and sulphonyl-hydrazones” (Bioorg Med Chem, 2011).
Active and inactive are the calls of the source. The calls are words filed in the database; no cut-off is given here.

Assays:
Mus musculus [1] = experiment: Antidepressant activity in Swiss mouse assessed as reduction of immobility duration at 3 mg/kg, ip administered 30 mins prior test measured during last 4 mins of 6 mins observation period by forced-swimming test relative to control; type: functional, organism-based; set-up: dose 3 mg/kg
Mus musculus [2] = experiment: Antidepressant activity in Swiss mouse assessed as reduction of immobility duration at 6 to 10 mg/kg, ip measured after 6 mins by tail suspension test relative to control; type: functional; set-up: scale not given: the % may be the effect or the level left; conditions: dose mg/kg 6-10; route intraperitoneal
How it was run: (§1)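 Tail suspension test (Steru method) in male adult Swiss mice (25–35 g), compound given ip acutely, vehicle 0.9% NaCl. Mice, isolated acoustically and visually, hung 50 cm above the floor by adhesive tape about 1 cm from tail tip; total immobility time recorded. Percent reduction = [(A−B)/A]×100, A control and B treated immobility.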

Mus musculus [3] = experiment: Antidepressant activity in Swiss mouse assessed as reduction of immobility duration at 10 mg/kg, ip administered 30 mins prior test measured during last 4 mins of 6 mins observation period by forced-swimming test relative to control; type: functional; set-up: scale not given: the % may be the effect or the level left; conditions: route intraperitoneal
Mus musculus [4] = experiment: Antidepressant activity in Swiss mouse assessed as immobility duration at 60 mg/kg, ip administered 30 mins prior test measured during last 4 mins of 6 mins observation period by forced-swimming test (reference value: 166 +/- 12.23 to 218.54 +/- 8.11 Secs); type: functional; conditions: route intraperitoneal
Mus musculus [5] = experiment: Toxicity in Swiss mouse assessed as number of rearing at 60 mg/kg, ip administered 30 mins prior test measured during last 4 mins of 6 mins observation period by forced-swimming test by locomotory test (reference value: 39.45 +/- 6.21); type: organism-based; set-up: dose 60 mg/kg, route intraperitoneal; conditions: in vivo
Mus musculus [6] = experiment: Antidepressant activity in Swiss mouse assessed as reduction of immobility duration at 60 mg/kg, ip administered 30 mins prior test measured during last 4 mins of 6 mins observation period by forced-swimming test (reference value: 0 %); type: functional; set-up: scale not given: the % may be the effect or the level left; conditions: route intraperitoneal
Mus musculus [7] = experiment: Antidepressant activity in Swiss mouse assessed as reduction of immobility duration at 30 to 60 mg/kg, ip measured after 6 mins by tail suspension test relative to control; type: functional; set-up: scale not given: the % may be the effect or the level left; conditions: dose mg/kg 30-60; route intraperitoneal; how it was run: as §1
Mus musculus [8] = experiment: Antidepressant activity in Swiss mouse assessed as reduction of immobility duration at 30 to 60 mg/kg, ip administered 30 mins prior test measured during last 4 mins of 6 mins observation period by forced-swimming test relative to control; type: functional, organism-based
Mus musculus [9] = experiment: Toxicity in Swiss mouse assessed as number of squares crossed at 60 mg/kg, ip administered 30 mins proir test measured during last 5 mins of 6 mins incubation by open-field test (reference value: 96.63 +/- 5.32); conditions: in vivo
Mus musculus [10] = experiment: Antidepressant activity in Swiss mouse assessed as reduction of immobility duration at 60 mg/kg, ip administered 30 mins prior test measured during last 4 mins of 6 mins observation period by forced-swimming test relative to control; type: functional; set-up: scale not given: the % may be the effect or the level left
Mus musculus [11] = experiment: Antidepressant activity in Swiss mouse assessed as immobility duration at 20 mg/kg, ip administered 30 mins prior test measured during last 4 mins of 6 mins observation period by forced-swimming test (reference value: 166 +/- 12.23 to 218.54 +/- 8.11 Secs); type: functional; conditions: route intraperitoneal
How it was run: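 Male adult Swiss mice (25–35 g), group-housed under 12 h light (07:00–19:00) at 23 °C. Single ip dose, vehicle 0.9% NaCl, acute pre-treatment. Porsolt forced swim: individual cylinders (20 cm diameter) with 20 cm water at 24 °C, 6 min swim; immobility scored manually over last 4 min. %IM = (A−B)/A×100 versus vehicle group; N = 8–10 mice; ANOVA with Dunnett's test.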

Mus musculus [12] = experiment: Antidepressant activity in Swiss mouse assessed as immobility duration at 10 mg/kg, ip administered 30 mins prior test measured during last 4 mins of 6 mins observation period by forced-swimming test (reference value: 166 +/- 12.23 to 218.54 +/- 8.11 Secs); type: functional; conditions: route intraperitoneal
Mus musculus [13] = experiment: Toxicity in Swiss mouse assessed as number of rearing at 10 mg/kg, ip administered 30 mins prior test measured during last 4 mins of 6 mins observation period by forced-swimming test by locomotory test (reference value: 39.45 +/- 6.21); type: organism-based; set-up: dose 10 mg/kg, route intraperitoneal; conditions: in vivo
Mus musculus [14] = experiment: Antidepressant activity in Swiss mouse assessed as reduction of immobility duration at 6 to 10 mg/kg, ip administered 30 mins prior test measured during last 4 mins of 6 mins observation period by forced-swimming test relative to control; type: functional, organism-based
Mus musculus [15] = experiment: Antidepressant activity in Swiss mouse assessed as reduction of immobility duration at 10 mg/kg, ip administered 30 mins prior test measured during last 4 mins of 6 mins observation period by forced-swimming test (reference value: 0 %); type: functional; set-up: scale not given: the % may be the effect or the level left; conditions: route intraperitoneal
Mus musculus [16] = experiment: Toxicity in Swiss mouse assessed as number of squares crossed at 10 mg/kg, ip administered 30 mins proir test measured during last 4 mins of 6 mins incubation by forced-swimming test by locomotory test (reference value: 96.63 +/- 5.32); type: organism-based; set-up: dose 10 mg/kg, route intraperitoneal; conditions: in vivo
Mus musculus [17] = experiment: Toxicity in Swiss mouse assessed as number of rearing at 30 mg/kg, ip administered 30 mins prior test measured during last 4 mins of 6 mins observation period by forced-swimming test by locomotory test (reference value: 39.45 +/- 6.21); type: organism-based; set-up: dose 30 mg/kg, route intraperitoneal; conditions: in vivo
Mus musculus [18] = experiment: Antidepressant activity in Swiss mouse assessed as reduction of immobility duration at 6 to 30 mg/kg, ip administered 30 mins prior test measured during last 4 mins of 6 mins observation period by forced-swimming test relative to control; type: functional; set-up: scale not given: the % may be the effect or the level left; conditions: dose mg/kg 6-30; route intraperitoneal
Mus musculus [19] = experiment: Antidepressant activity in Swiss mouse assessed as immobility duration at 30 mg/kg, ip administered 30 mins prior test measured during last 4 mins of 6 mins observation period by forced-swimming test (reference value: 166 +/- 12.23 to 218.54 +/- 8.11 Secs); type: functional; conditions: route intraperitoneal
Mus musculus [20] = experiment: Antidepressant activity in Swiss mouse assessed as reduction of immobility duration at 30 mg/kg, ip administered 30 mins prior test measured during last 4 mins of 6 mins observation period by forced-swimming test (reference value: 0 %); type: functional; set-up: scale not given: the % may be the effect or the level left; conditions: route intraperitoneal
Mus musculus [21] = experiment: Antidepressant activity in Swiss mouse assessed as reduction of immobility duration at 6 to 30 mg/kg, ip measured after 6 mins by tail suspension test relative to control; type: functional; set-up: scale not given: the % may be the effect or the level left; conditions: dose mg/kg 6-30; route intraperitoneal; how it was run: as §1
Mus musculus [22] = experiment: Toxicity in Swiss mouse assessed as number of squares crossed at 30 mg/kg, ip administered 30 mins proir test measured during last 5 mins of 6 mins incubation by open-field test (reference value: 96.63 +/- 5.32); conditions: in vivo
Mus musculus [23] = experiment: Antidepressant activity in Swiss mouse assessed as reduction of immobility duration at 10 to 60 mg/kg, ip administered 30 mins prior test measured during last 4 mins of 6 mins observation period by forced-swimming test relative to control; type: functional
Mus musculus [24] = experiment: Antidepressant activity in Swiss mouse assessed as reduction of immobility duration at 10 to 60 mg/kg, ip measured after 6 mins by tail suspension test relative to control; type: functional; set-up: scale not given: the % may be the effect or the level left; conditions: dose mg/kg 10-60; route intraperitoneal; how it was run: as §1
Mus musculus [25] = experiment: Antidepressant activity in Swiss mouse assessed as reduction of immobility duration at 10 mg/kg, ip measured after 6 mins by tail suspension test relative to control; type: functional; set-up: scale not given: the % may be the effect or the level left; conditions: route intraperitoneal; how it was run: as §1

| SMILES | Activity (Mus musculus [2]) | Activity (Mus musculus [3]) | Time (Mus musculus [12]) | Activity (Mus musculus [13]) | Activity (Mus musculus [15]) | Activity (Mus musculus [16]) | also measured |
| --- | --- | --- | --- | --- | --- | --- | --- |
| O=C1c2cccc3c(Cl)ccc(c23)C(=O)N1Cc1ccc(S(=O)(=O)N2CCOCC2)cc1 | 30.61% | 52.63% | – | – | – | – | Activity (Mus musculus [1]): inactive |
| O=C1C2C3C=CC(O3)C2C(=O)N1c1ccc(S(=O)(=O)N2CCCC2)cc1 (centres undefined) | – | – | – | – | – | – | Time (Mus musculus [4]): 92.95 s; Activity (Mus musculus [5]): 42.95; Activity (Mus musculus [6]): 54.8%; Activity (Mus musculus [7]): 58.85%; Activity (Mus musculus [8]): Active; Activity (Mus musculus [9]): 86.74; Activity (Mus musculus [10]; route intraperitoneal): 28.8% |
| CNCCC(Oc1ccc(C(F)(F)F)cc1)c1ccccc1 (centres undefined) [FLUOXETINE] | – | – | – | – | – | – | Time (Mus musculus [11]): 33.18 s |
| O=C1C2C3C=CC(O3)C2C(=O)N1c1ccc(S(=O)(=O)N/N=C/c2ccc([N+](=O)[O-])cc2)cc1 (centres undefined) | 57.5% | 65.44% | 178.37 s | 38.37 | 18.38% | 98.14 | Activity (Mus musculus [14]): Active |
| O=C1c2cccc3cccc(c23)C(=O)N1Cc1ccc(S(=O)(=O)N2CCOCC2)cc1 | 57.14% | 60.3% | 66 s | 36.67 | 64.89% | 98.85 | Activity (Mus musculus [1]): inactive |
| COc1ccc(/C=N/NS(=O)(=O)c2ccc(N3C(=O)C4C5C=CC(C)(O5)C4C3=O)cc2)cc1 (centres undefined) | 41.64% | 58.53% | 90.37 s | 40.37 | 58.64% | 92.54 | Activity (Mus musculus [14]): Active |
| COc1cc(/C=N/NS(=O)(=O)c2ccc(CN3C(=O)c4ccccc4C3=O)cc2)ccc1O | – | – | – | – | – | – | Activity (Mus musculus [17]): 45.37; Activity (Mus musculus [18]): 63.9%; Time (Mus musculus [19]): 55.37 s; Activity (Mus musculus [20]): 66.64%; Activity (Mus musculus [21]): 69.21%; Activity (Mus musculus [22]): 106.45 |
| CC12C=CC(O1)C1C(=O)N(c3ccc(S(=O)(=O)N/N=C/c4ccc(Cl)cc4)cc3)C(=O)C12 (centres undefined) | – | – | – | – | – | – | Time (Mus musculus [4]): 61 s; Activity (Mus musculus [23]): Active; Activity (Mus musculus [5]): 41; Activity (Mus musculus [24]): 62.87%; Activity (Mus musculus [6]): 72.02%; Activity (Mus musculus [9]): 98.45; Activity (Mus musculus [10]; route intraperitoneal): 62.83% |
| O=C1c2cccc3c(Cl)ccc(c23)C(=O)N1CCc1ccc(S(=O)(=O)N2CCCC2)cc1 | – | – | 82 s | 42 | 56.49% | 86.74 | Activity (Mus musculus [1]): inactive; Activity (Mus musculus [23]): inactive; Activity (Mus musculus [10]): inactive |
| CC12C=CC(O1)C1C(=O)N(c3ccc(S(=O)(=O)N4CCOCC4)cc3)C(=O)C12 (centres undefined) | 23.69% | 28.8% | 131 s | 38 | 36.3% | 101.12 | Activity (Mus musculus [14]): Active |
| COc1cc(/C=N/NS(=O)(=O)c2ccc(CN3C(=O)c4cccc5cccc(c45)C3=O)cc2)ccc1O | – | 60.3% | 70.75 s | 40.75 | 60.3% | 96.1 | Activity (Mus musculus [25]): 74.65% |
| O=C1C2C3C=CC(O3)C2C(=O)N1c1ccc(S(=O)(=O)N/N=C/c2ccc(O)cc2)cc1 (centres undefined) | – | – | – | – | – | – | Activity (Mus musculus [23]): inactive |
| CC12C=CC(O1)C1C(=O)N(c3ccc(S(=O)(=O)N/N=C/c4ccc(Cl)c(Cl)c4)cc3)C(=O)C12 (centres undefined) | – | – | – | – | – | – | Activity (Mus musculus [23]): inactive |
| Cc1ccc(/C=N/NS(=O)(=O)c2ccc(N3C(=O)C4C5C=CC(C)(O5)C4C3=O)cc2)cc1 (centres undefined) | 55.05% | 62.83% | 83 s | 43 | – | 92.74 | Activity (Mus musculus [14]): Active |
| O=C1c2cccc3cccc(c23)C(=O)N1Cc1ccc(S(=O)(=O)N2CCCC2)cc1 | 45.57% | 52.26% | 67.37 s | 37.45 | 64.25% | 108.45 | Activity (Mus musculus [1]): inactive |
| O=C1c2ccccc2C(=O)N1Cc1ccc(S(=O)(=O)N/N=C/c2ccc([N+](=O)[O-])cc2)cc1 | – | – | – | – | – | – | Time (Mus musculus [4]): 52.25 s; Activity (Mus musculus [23]; dose mg/kg 10-60, route intraperitoneal): 68.64%; Activity (Mus musculus [5]): 42.65; Activity (Mus musculus [24]): 64.88%; Activity (Mus musculus [6]): 68.52%; Activity (Mus musculus [9]): 92.54 |
| CC12C=CC(O1)C1C(=O)N(c3ccc(S(=O)(=O)N4CCCC4)cc3)C(=O)C12 (centres undefined) | – | 85% | 133 s | 33 | 33.33% | 96 | Activity (Mus musculus [25]): 31.17% |
| CN(C)CCCN1c2ccccc2CCc2ccccc21 [IMIPRAMINE] | – | – | 49.85 s | – | 57.3% | – | – |
